Measured values published in ChEMBL document CHEMBL1122761, “Beta 1-selective adrenoceptor antagonists. 3. 4-Azolyl-linked phenoxypropanolamines” (J Med Chem, 1984).

Experiments:
[1] = biological target: Adrenergic receptor beta (Rattus norvegicus) (UniProt P18090+P10608+P26255); assay: Beta agonist activity against heart rate in rats; format: functional, tissue-based
In short: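 Rats anesthetized with pentobarbitone sodium (75 mg/kg ip) and reserpinized 20-24 h earlier (5 mg/kg ip). Single iv doses into tail vein, up to 20 animals. Blood pressure and heart rate recorded; ED30 = dose giving 30 beats/min heart-rate rise, with 95% confidence limits from log dose-response linear regression.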

[2] = biological target: Beta-2 adrenergic receptor (Rattus norvegicus) (UniProt P10608); assay: Beta-2 adrenergic receptor antagonism in rats anesthetized with pentobarbitone sodium (75 mg/kg ip)
Beta-2 adrenergic receptor (Rattus norvegicus), sequence (P10608 whole entry, looked up): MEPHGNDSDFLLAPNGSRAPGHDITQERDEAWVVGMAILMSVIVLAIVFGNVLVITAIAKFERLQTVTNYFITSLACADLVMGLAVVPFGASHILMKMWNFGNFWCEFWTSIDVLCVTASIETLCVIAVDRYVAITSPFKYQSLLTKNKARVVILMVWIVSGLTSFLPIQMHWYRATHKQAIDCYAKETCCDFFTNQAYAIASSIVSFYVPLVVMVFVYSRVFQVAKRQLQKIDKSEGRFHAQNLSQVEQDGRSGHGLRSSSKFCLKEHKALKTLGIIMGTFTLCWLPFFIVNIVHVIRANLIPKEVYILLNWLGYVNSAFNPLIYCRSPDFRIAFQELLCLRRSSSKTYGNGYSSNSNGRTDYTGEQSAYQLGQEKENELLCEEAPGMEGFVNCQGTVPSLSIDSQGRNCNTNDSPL

[3] = biological target: Beta-1 adrenergic receptor (Rattus norvegicus) (UniProt P18090); assay: Inhibition of isoprenaline induced tachycardia in anaesthetised rats.; format: functional
Beta-1 adrenergic receptor (Rattus norvegicus), sequence (P18090 whole entry, looked up): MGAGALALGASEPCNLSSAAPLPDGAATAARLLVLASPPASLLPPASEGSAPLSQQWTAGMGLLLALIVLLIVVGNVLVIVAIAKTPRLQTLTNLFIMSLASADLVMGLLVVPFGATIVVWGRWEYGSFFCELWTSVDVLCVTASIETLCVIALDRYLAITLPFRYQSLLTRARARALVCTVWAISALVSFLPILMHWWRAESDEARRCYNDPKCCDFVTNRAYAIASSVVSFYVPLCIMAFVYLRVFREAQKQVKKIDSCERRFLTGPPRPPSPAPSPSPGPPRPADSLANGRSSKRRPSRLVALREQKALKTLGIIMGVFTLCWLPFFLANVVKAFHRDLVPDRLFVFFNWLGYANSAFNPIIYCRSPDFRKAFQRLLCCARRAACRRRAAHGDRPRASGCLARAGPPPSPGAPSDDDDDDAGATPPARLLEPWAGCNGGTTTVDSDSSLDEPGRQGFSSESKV
In short: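 Pentobarbitone-anesthetized rats (75 mg/kg ip), bilaterally vagotomized, tracheal cannula. Isoprenaline given via right femoral vein; carotid blood pressure and tachograph heart rate recorded. Test compound injected 5 min after isoprenaline, cumulative doses up to 2 mg/kg. ED50 (50% reduction of control isoprenaline response) with 95% confidence limits by linear regression of log dose-response.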

[4] = Acid dissociation constant was determined; format: ADME
[5] = biological target: Beta-2 adrenergic receptor (Rattus norvegicus) (UniProt P10608); assay: Inhibition of isoprenaline induced […] response in anaesthetised rats.

CC(C)NCC(O)COc1ccc(Cn2cccn2)cc1 (centres undefined)
ED30 [1]: > 1 mg/kg | ED50 [2]: > 2 mg/kg | ED50 [3]: 0.598 mg/kg

CC(C)NCC(O)COc1ccc(Cn2ccnc2)cc1 (centres undefined)
ED30 [1]: > 1 mg/kg | ED50 [2]: > 1 mg/kg | pKa [4]: 7.2 | ED50 [3]: 0.62 mg/kg

CC(C)NCC(O)COc1ccc(CCCn2cccn2)cc1 (centres undefined)
ED30 [1]: > 1 mg/kg | ED50 [2]: > 2 mg/kg | ED50 [3]: 0.783 mg/kg

CC(C)NCC(O)COc1ccc(OCn2cccn2)cc1 (centres undefined)
ED50 [5]: > 2 mg/kg | ED30 [1]: > 1 mg/kg | pKa [4]: 2 | ED50 [3]: 0.028 mg/kg

CC(C)NCC(O)COc1ccc(SCn2cccn2)cc1 (centres undefined)
ED30 [1]: > 1 mg/kg | ED50 [2]: > 2 mg/kg | ED50 [3]: 0.327 mg/kg

CC(C)NCC(O)COc1ccc(OCCn2nccn2)cc1 (centres undefined)
ED30 [1]: 0.014 mg/kg | ED50 [2]: > 2 mg/kg | pKa [4]: < 1 | ED50 [3]: 0.014 mg/kg

CC(C)NCC(O)COc1ccc(CCn2cncn2)cc1 (centres undefined)
ED30 [1]: > 1 mg/kg | ED50 [2]: > 2 mg/kg | pKa [4]: 3.2 | ED50 [3]: 0.233 mg/kg

CC(C)NCC(O)COc1ccc(OCn2ccnn2)cc1 (centres undefined)
ED50 [5]: > 2 mg/kg | ED30 [1]: 0.05 mg/kg | pKa [4]: 1.25 | ED50 [3]: 0.04 mg/kg

CC(C)NCC(O)COc1ccc(OCCn2nnc3ccccc32)cc1 (centres undefined)
ED30 [1]: > 1 mg/kg | ED50 [2]: > 2 mg/kg | ED50 [3]: 1.27 mg/kg

CC(C)NCC(O)COc1ccc(OCn2cc(Cl)cn2)cc1 (centres undefined)
ED50 [5]: 2.43 mg/kg | ED30 [1]: 0.007 mg/kg | pKa [4]: < 0.6 | ED50 [3]: 0.004 mg/kg

CC(C)NCC(O)COc1ccc(OCCn2cc(Cl)cn2)cc1 (centres undefined)
ED30 [1]: 0.194 mg/kg | ED50 [2]: 0.523 mg/kg | pKa [4]: < 0.6 | ED50 [3]: 0.024 mg/kg

CC(C)NCC(O)COc1ccc(OCCCn2cncn2)cc1 (centres undefined)
ED30 [1]: > 1 mg/kg | ED50 [2]: > 2 mg/kg | ED50 [3]: 0.68 mg/kg

CC(C)NCC(O)COc1ccc(SCCn2cccn2)cc1 (centres undefined)
ED30 [1]: > 1 mg/kg | ED50 [2]: > 2 mg/kg | ED50 [3]: 0.128 mg/kg

CC(C)NCC(O)COc1ccc(CCn2ccnc2)cc1 (centres undefined)
ED30 [1]: > 1 mg/kg | ED50 [2]: > 1 mg/kg | ED50 [3]: 0.186 mg/kg

CC(C)NCC(O)COc1ccc(OCCn2nc3c(n2)CCCC3)cc1 (centres undefined)
ED30 [1]: > 1 mg/kg | ED50 [2]: > 2 mg/kg | ED50 [3]: 0.057 mg/kg

CC(C)NCC(O)COc1ccc(OCCn2cnc3ccccc32)cc1 (centres undefined)
ED30 [1]: > 1 mg/kg | ED50 [2]: > 2 mg/kg | ED50 [3]: 0.687 mg/kg

CC(C)NCC(O)COc1ccc(OCCCn2cccn2)cc1 (centres undefined)
ED30 [1]: > 1 mg/kg | ED50 [2]: > 2 mg/kg | ED50 [3]: 0.334 mg/kg

CC(C)NCC(O)COc1ccc(OCCn2cncn2)cc1 (centres undefined)
ED30 [1]: > 1 mg/kg | ED50 [2]: > 2 mg/kg | pKa [4]: 3.2 | ED50 [3]: 0.17 mg/kg

CC(C)NCC(O)COc1ccc(OCCn2cccn2)cc1 (centres undefined)
ED30 [1]: > 1 mg/kg | ED50 [2]: > 2 mg/kg | pKa [4]: 2 | ED50 [3]: 0.05 mg/kg

CC(C)(C)NCC(O)COc1ccc(OCCn2cccn2)cc1 (centres undefined)
ED30 [1]: 0.154 mg/kg | ED50 [2]: 1.04 mg/kg | ED50 [3]: 0.067 mg/kg

CC(C)NCC(O)COc1ccc(OCCn2ncc3ccccc32)cc1 (centres undefined)
ED30 [1]: > 1 mg/kg | ED50 [2]: > 2 mg/kg | ED50 [3]: 0.263 mg/kg

CC(C)NCC(O)COc1ccc(OCCn2ccnc2)cc1 (centres undefined)
ED30 [1]: > 1 mg/kg | ED50 [2]: > 2 mg/kg | ED50 [3]: 0.97 mg/kg

CC(C)NCC(O)COc1ccc(OCCn2cc(-c3ccccc3)cn2)cc1 (centres undefined)
ED30 [1]: > 1 mg/kg | ED50 [2]: > 2 mg/kg | ED50 [3]: 0.16 mg/kg

CC(C)NCC(O)COc1ccc(OCn2nccn2)cc1 (centres undefined)
ED50 [5]: > 2 mg/kg | ED30 [1]: 0.019 mg/kg | pKa [4]: < 1 | ED50 [3]: 0.011 mg/kg

CC(C)NCC(O)COc1ccc(CCn2cccn2)cc1 (centres undefined)
ED30 [1]: > 1 mg/kg | ED50 [2]: > 2 mg/kg | pKa [4]: 2 | ED50 [3]: 0.209 mg/kg

CC(C)NCC(O)COc1ccc(OCCn2nc3ccccc3n2)cc1 (centres undefined)
ED30 [1]: > 1 mg/kg | ED50 [2]: 0.988 mg/kg | ED50 [3]: 0.05 mg/kg
